Activity calls are given as the source filed them. The calls are words filed in the database; no cut-off is given here.
How the values were obtained:
[1] = system: Platelet-derived growth factor receptor alpha (Homo sapiens), P16234 [V561D]; experiment: Inhibition of recombinant human PDGFRalpha V561D mutant (550 to end residues) at 10 uM using GGMEDIYFEFMGGKKK as substrate measured after 40 mins in presence of [gamma33P]ATP by scintillation counting method
[2] = target: Testis-specific serine/threonine-protein kinase 1 (Homo sapiens) (UniProt Q9BXA7); experiment: Inhibition of recombinant full-length human TSSK1 at 10 uM using KKKVSRSGLYRSPSMPENLNRPR as substrate measured after 120 mins in presence of [gamma33P]ATP by scintillation counting method
[3] = target: Casein kinase II subunit alpha (Homo sapiens) (UniProt P68400); experiment: Inhibition of recombinant full length human CK2alpha1 at 10 uM using RRRDDDSDDD as substrate measured after 40 mins in presence of [gamma33P]ATP by scintillation counting method
[4] = system: Mast/stem cell growth factor receptor Kit (Homo sapiens), P10721 [V560G]; experiment: Inhibition of recombinant human c-Kit V560G mutant (544 to end residues) at 10 uM using GGMEDIYFEFMGGKKK as substrate measured after 40 mins in presence of [gamma33P]ATP by scintillation counting method
[5] = target: Serine/threonine-protein kinase MRCK beta (Homo sapiens) (UniProt Q9Y5S2); experiment: Inhibition of recombinant human MRCKbeta (1 to 473 residues) at 10 uM using KKRNRTLTV as substrate measured after 40 mins in presence of [gamma33P]ATP by scintillation counting method
[6] = Cmax in Sprague-Dawley rat at 10 mg/kg, po administered via gavage by LC-MS/MS analysis; format: ADME, organism-based; parameters: dose 10 mg/kg, route oral; conditions: in vivo
Procedure, shortened: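 Serial jugular-vein blood taken at set times, spun to plasma at 4 ℃, stored at -80 °C. Plasma extracted with acetonitrile containing internal standard, quantified by LC-MS/MS; noncompartmental fit.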

[7] = target: Death-associated protein kinase 2 (Homo sapiens) (UniProt Q9UIK4); experiment: Inhibition of recombinant full-length human DAPK2 at 10 uM using calmodulin as substrate measured after 40 mins in presence of [gamma33P]ATP by scintillation counting method
[8] = target: Transcription initiation factor TFIID subunit 1-like (Homo sapiens) (UniProt Q8IZX4); experiment: Inhibition of human TAF1L (1428 to end residues) using RRRFRPASPLRGPPK as substrate measured after 120 mins in presence of [gamma33P]ATP by scintillation counting method
Homo sapiens [9] = species on record: Homo sapiens; experiment: Inhibition of recombinant full-length human PI3K p110alpha/p65alpha (1 to 571 residues) at 10 uM using phosphatidylinositol-4, 5-bisphosphate as substrate measured after 40 mins by HTRF assay
[10] = target: cGMP-dependent protein kinase 1 (Homo sapiens) (UniProt Q13976); experiment: Inhibition of recombinant full-length human PKG1alpha at 10 uM using RRRLSFAEPG as substrate measured after 40 mins in presence of [gamma33P]ATP by scintillation counting method
[11] = target: Serine/threonine-protein kinase 38-like (Homo sapiens) (UniProt Q9Y2H1); experiment: Inhibition of recombinant human NDR2 (83 to end residues) at 10 uM using RSRSRSRSRSRSRSR as substrate measured after 40 mins in presence of [gamma33P]ATP by scintillation counting method
[12] = target: Serine/threonine-protein kinase SIK3 (Homo sapiens) (UniProt Q9Y2K2); experiment: Inhibition of human SIK3 (1 to 307 residues) using KKKVSRSGLYRSPSMPENLNRPR as substrate measured after 40 mins in presence of [gamma33P]ATP by scintillation counting method
Procedure, shortened: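 Kinase panel of 422 kinases screened by Eurofins KinaseProfiler at a single test-compound concentration of 10 µM.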

[13] = target: Insulin receptor (Homo sapiens) (UniProt P06213); experiment: Inhibition of recombinant human activated IR (1005 to 1310 residues) at 10 uM using KKKSPGEYVNIEFG as substrate measured after 40 mins in presence of [gamma33P]ATP by scintillation counting method
[14] = system: Hepatocyte growth factor receptor (Homo sapiens), P08581 [M1250T]; experiment: Inhibition of recombinant human MET A1209G/V1290L/M1268T mutant (974 to end residues) at 10 uM using KKKGQEEEYVFIE as substrate measured after 40 mins in presence of [gamma33P]ATP by scintillation counting method
[15] = target: Platelet-derived growth factor receptor alpha (Homo sapiens) (UniProt P16234); experiment: Inhibition of recombinant human PDGFRalpha (550 to end residues) at 10 uM using poly(Glu, Tyr) 4:1 as substrate measured after 40 mins in presence of [gamma33P]ATP by scintillation counting method
[16] = target: cAMP-dependent protein kinase catalytic subunit PRKX (Homo sapiens) (UniProt P51817); experiment: Inhibition of recombinant full-length human PrKX at 10 uM using RRRLSFAEPG as substrate measured after 40 mins in presence of [gamma33P]ATP by scintillation counting method
[17] = target: Serine/threonine-protein kinase 4 (Homo sapiens) (UniProt Q13043); experiment: Inhibition of recombinant full-length human MST1 at 10 uM using KKSRGDYMTMQIG as substrate measured after 40 mins in presence of [gamma33P]ATP by scintillation counting method
Homo sapiens [18] = species on record: Homo sapiens; experiment: Inhibition of recombinant full-length human JNK2alpha2 S51N mutant at 10 uM using ATF2 as substrate measured after 40 mins in presence of [gamma33P]ATP by scintillation counting method
Mus musculus = species on record: Mus musculus; experiment: Inhibition of recombinant mouse ARG M982V/A562 mutant (27 to end residues) at 10 uM using EAIYAAPFAKKK as substrate measured after 40 mins in presence of [gamma33P]ATP by scintillation counting method
[19] = system: Serine/threonine-protein kinase TAO3 (Homo sapiens), Q9H2K8 [UNDEFINED MUTATION]; experiment: Inhibition of human TAO3 (1 to 411 residues) using myelin basic protein as substrate measured after 40 mins in presence of [gamma33P]ATP by scintillation counting method
[20] = target: Dual specificity protein kinase CLK4 (Homo sapiens) (UniProt Q9HAZ1); experiment: Inhibition of recombinant human CLK4 (128 to end residues) at 10 uM using YRRAAVPPSPSLSRHSSPHQS(p)EDEEE as substrate measured after 40 mins in presence of [gamma33P]ATP by scintillation counting method
[21] = target: ATPase family AAA domain-containing protein 2B (Homo sapiens) (UniProt Q9ULI0); experiment: Binding affinity to human partial length ATAD2B (Q955 to R1082 residues) expressed in bacterial expression system at 1 uM by BROMOscan assay
Procedure, shortened: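 BROMOscan bromodomain cross-screen run by an outside service, compound at 1 µM against 32 recombinant bromodomains. Binding given as percent of control.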

[22] = target: Wee1-like protein kinase (Homo sapiens) (UniProt P30291); experiment: Inhibition of human Wee1 (214 to end residues) using LSNLYHQGKFLQTFCGSPLYRRR as substrate measured after 40 mins in presence of [gamma33P]ATP by scintillation counting method

Sequence of Insulin receptor (Homo sapiens) (P06213 28-758 limits assumed): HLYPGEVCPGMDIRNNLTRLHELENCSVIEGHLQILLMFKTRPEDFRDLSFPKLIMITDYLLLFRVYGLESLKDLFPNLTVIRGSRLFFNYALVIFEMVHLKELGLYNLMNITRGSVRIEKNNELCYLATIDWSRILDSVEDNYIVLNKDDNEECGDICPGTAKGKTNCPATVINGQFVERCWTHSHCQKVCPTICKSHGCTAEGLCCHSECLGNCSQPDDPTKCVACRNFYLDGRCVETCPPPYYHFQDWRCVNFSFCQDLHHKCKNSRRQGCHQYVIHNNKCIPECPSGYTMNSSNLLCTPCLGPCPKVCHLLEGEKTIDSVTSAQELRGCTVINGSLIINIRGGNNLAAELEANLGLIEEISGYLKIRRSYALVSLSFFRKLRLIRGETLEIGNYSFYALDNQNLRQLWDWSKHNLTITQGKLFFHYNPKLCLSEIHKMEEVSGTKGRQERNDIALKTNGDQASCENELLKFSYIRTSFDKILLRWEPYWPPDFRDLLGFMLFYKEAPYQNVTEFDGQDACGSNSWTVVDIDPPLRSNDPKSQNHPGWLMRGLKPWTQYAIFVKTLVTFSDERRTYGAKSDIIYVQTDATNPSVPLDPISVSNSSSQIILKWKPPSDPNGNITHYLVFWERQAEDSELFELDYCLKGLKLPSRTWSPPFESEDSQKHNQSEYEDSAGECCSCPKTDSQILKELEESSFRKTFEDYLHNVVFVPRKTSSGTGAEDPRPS
Sequence of Insulin receptor (Homo sapiens) (P06213 763-1382 limits assumed): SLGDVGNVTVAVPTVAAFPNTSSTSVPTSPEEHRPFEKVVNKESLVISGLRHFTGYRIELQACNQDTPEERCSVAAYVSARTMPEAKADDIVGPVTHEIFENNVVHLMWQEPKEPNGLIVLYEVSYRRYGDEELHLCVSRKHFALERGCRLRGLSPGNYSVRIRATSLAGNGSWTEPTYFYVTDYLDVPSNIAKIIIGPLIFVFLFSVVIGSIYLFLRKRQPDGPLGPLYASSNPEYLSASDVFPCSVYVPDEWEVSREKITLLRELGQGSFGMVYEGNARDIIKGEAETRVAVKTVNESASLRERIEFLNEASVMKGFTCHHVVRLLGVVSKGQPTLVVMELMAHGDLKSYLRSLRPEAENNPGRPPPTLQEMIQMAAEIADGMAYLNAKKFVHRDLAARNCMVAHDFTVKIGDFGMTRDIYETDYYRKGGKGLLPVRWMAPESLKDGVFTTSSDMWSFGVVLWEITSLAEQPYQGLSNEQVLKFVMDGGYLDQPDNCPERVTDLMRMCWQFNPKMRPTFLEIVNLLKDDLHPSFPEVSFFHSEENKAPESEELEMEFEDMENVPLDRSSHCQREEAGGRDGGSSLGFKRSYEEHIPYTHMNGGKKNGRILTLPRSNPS
Sequence of Transcription initiation factor TFIID subunit 1-like (Homo sapiens) (Q8IZX4 whole entry, the tested form may be a part): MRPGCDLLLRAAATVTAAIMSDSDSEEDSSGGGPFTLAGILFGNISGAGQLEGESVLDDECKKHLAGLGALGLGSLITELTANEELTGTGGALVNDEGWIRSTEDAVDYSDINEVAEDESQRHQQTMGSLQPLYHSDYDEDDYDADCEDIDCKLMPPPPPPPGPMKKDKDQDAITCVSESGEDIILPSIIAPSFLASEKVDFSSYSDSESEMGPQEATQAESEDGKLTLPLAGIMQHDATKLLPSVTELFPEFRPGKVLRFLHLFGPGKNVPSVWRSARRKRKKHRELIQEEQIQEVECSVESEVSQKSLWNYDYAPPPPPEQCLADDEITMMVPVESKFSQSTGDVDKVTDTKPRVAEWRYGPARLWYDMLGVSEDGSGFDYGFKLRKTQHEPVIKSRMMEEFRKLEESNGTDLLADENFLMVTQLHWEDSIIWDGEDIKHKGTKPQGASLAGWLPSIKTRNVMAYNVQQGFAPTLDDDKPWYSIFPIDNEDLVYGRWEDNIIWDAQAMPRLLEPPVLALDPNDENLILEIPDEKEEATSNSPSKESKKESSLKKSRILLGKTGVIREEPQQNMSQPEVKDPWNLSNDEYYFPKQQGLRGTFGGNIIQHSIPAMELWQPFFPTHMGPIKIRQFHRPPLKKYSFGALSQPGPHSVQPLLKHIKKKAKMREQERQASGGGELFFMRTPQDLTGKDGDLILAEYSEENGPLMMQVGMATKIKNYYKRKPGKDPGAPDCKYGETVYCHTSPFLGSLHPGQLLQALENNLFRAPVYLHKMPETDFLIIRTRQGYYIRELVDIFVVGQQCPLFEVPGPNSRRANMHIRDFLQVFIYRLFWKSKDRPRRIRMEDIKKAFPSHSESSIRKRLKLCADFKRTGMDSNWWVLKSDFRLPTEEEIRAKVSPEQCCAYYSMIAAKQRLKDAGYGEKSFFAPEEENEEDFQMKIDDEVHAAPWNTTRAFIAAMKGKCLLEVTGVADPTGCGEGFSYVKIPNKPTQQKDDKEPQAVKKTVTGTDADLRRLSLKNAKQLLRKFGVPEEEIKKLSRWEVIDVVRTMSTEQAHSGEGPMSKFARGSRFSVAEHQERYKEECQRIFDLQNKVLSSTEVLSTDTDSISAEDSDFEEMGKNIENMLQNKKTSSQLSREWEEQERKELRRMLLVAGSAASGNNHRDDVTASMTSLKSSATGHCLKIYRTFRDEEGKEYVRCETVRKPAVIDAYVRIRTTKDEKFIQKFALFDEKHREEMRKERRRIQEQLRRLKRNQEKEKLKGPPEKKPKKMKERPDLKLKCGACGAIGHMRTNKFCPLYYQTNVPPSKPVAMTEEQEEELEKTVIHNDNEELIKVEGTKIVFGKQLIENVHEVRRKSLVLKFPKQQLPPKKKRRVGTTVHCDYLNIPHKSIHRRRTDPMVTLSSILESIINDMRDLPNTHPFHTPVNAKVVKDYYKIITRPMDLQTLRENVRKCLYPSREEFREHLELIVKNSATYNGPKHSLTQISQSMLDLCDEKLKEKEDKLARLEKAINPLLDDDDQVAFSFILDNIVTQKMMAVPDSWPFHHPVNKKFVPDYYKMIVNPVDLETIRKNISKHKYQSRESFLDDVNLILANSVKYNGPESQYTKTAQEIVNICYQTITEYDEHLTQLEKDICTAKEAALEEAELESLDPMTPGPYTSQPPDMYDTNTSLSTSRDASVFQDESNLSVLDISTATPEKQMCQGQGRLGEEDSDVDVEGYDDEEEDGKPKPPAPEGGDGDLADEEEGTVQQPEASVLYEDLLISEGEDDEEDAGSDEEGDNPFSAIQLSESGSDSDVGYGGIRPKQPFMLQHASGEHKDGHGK
Sequence of Casein kinase II subunit alpha (Homo sapiens) (P68400 whole entry, looked up): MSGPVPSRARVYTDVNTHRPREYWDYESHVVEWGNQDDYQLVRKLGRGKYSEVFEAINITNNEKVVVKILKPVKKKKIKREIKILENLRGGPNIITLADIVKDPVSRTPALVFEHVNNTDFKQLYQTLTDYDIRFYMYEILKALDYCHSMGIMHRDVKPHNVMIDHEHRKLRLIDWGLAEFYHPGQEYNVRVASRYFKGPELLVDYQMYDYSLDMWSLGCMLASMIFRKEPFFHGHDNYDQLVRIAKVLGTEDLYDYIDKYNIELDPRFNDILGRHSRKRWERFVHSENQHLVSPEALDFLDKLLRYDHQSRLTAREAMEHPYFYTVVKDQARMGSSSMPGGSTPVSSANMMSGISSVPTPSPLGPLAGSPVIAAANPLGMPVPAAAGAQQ
Sequence of Serine/threonine-protein kinase 4 (Homo sapiens) (Q13043 whole entry): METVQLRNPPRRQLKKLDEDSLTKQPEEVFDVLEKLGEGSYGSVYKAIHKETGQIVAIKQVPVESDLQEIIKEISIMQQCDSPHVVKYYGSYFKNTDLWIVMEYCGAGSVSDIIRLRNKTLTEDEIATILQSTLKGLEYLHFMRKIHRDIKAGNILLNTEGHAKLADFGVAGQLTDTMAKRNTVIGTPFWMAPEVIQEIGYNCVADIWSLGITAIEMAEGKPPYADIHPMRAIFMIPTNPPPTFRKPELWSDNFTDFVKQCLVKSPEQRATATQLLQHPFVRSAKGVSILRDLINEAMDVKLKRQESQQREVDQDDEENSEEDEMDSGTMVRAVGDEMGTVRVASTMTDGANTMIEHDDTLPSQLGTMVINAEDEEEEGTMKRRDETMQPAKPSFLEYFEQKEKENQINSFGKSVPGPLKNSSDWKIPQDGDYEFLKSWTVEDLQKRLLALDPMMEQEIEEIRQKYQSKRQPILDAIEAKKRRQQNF
Sequence of cGMP-dependent protein kinase 1 (Homo sapiens) (Q13976 whole entry): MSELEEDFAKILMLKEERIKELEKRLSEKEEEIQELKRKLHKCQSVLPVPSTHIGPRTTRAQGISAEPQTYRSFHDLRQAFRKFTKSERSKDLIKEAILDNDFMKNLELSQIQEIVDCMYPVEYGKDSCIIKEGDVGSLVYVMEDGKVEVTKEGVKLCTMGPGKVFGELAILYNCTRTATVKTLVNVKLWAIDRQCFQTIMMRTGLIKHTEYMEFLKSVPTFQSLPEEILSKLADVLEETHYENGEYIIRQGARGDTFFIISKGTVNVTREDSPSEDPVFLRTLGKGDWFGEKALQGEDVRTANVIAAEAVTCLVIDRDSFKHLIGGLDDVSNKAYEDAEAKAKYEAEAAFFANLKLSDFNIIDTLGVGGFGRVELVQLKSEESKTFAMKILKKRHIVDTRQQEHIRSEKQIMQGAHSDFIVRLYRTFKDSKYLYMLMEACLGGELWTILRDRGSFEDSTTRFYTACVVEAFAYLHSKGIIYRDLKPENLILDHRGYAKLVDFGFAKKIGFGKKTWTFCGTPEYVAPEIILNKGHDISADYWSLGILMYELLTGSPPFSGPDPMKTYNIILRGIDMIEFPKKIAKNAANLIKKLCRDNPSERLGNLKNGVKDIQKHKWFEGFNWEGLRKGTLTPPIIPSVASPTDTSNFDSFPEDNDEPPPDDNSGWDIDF

CN1C[C@H](Nc2nc3cc[nH]c3c(=O)n2C)C[C@H](c2ccc3c(c2)OCCO3)C1
inhibition [1]: inactive | inhibition [2]: inactive | inhibition [3]: inactive | inhibition [4]: inactive | inhibition [5]: inactive | Cmax [6]: 1420 ng/mL | inhibition [7]: inactive | inhibition [8]: inactive | inhibition (Homo sapiens [9]): inactive | inhibition [10]: inactive | inhibition [11]: inactive | inhibition [12]: inactive | inhibition [13]: inactive | inhibition [14]: inactive | inhibition [15]: inactive | inhibition [16]: inactive | inhibition [17]: inactive | inhibition (Homo sapiens [18]): inactive | inhibition (Mus musculus): inactive | inhibition [19]: inactive | inhibition [20]: inactive | Activity [21]: inactive | inhibition [22]: inactive
